Test results published in ChEMBL document CHEMBL1153787, “Unsaturated dideoxy fluoro-ketopyranosyl nucleosides as new cytostatic agents: a convenient synthesis of 2,6-dideoxy-3-fluoro-4-keto-beta-D-glucopyranosyl analogues of uracil, 5-fluorouracil, thymine, N4-benzoyl cytosine and N6-benzoyl adenine” (Eur J Med Chem, 2009).

Assays:
L1210 [1] = test: Cytotoxicity against mouse L1210 cells; assay type: functional, cell-based
Outline: (§1)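 Proliferation of suspension tumour cells (murine L1210 and FM3A, human Molt4/C8 and CEM) was measured. IC50 is the compound concentration that inhibits cell proliferation by 50%.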

FM3A = test: Cytotoxicity against mouse FM3A cells; assay type: functional, cell-based; outline: as §1
[2] = Cytotoxicity against human Molt4/C8 cells; assay type: functional, cell-based; conditions: MOLT-4; outline: as §1
CCRF-CEM [3] = test: Cytotoxicity against human CEM cells; assay type: functional, cell-based; outline: as §1
[4] = Cytotoxicity against MDCK cells assessed as reduction of cell viability by MTS dye staining; assay type: cell-based, Canis lupus familiaris; conditions: dog
Outline: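 MDCK cell viability read by colorimetric formazan-based MTS dye staining. CC50 is the compound concentration that reduces cell viability by 50%.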

[5] = Cytotoxicity against human HEL cells assessed as induction of microscopically visible alteration in cell morphology; assay type: cell-based; conditions: read-out: MIC
Outline: (§2)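 HEL, Vero and HeLa cell cultures were examined under the microscope for changes in cell morphology. MIC is the compound concentration that causes a microscopically visible alteration of cell morphology.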

[6] = Cytotoxicity against african green monkey Vero cells assessed as induction of microscopically visible alteration in cell morphology; assay type: cell-based; conditions: chlorocebus sabaeus, read-out: MIC; outline: as §2
HeLa = test: Cytotoxicity against human HeLa cells assessed as induction of microscopically visible alteration in cell morphology; assay type: functional; conditions: read-out: MIC; outline: as §2
L1210 [7] = test: Cytotoxicity against mouse L1210 cells assessed as inhibition of [3H]dThd incorporation into macromolecules; assay type: functional
Outline: (§3)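 L1210 and CEM cells were given radiolabelled [3H]dThd (DNA), [3H]Urd (RNA) or [3H]Leu (protein). Label incorporated into methanol-insoluble material was measured. IC50 is the concentration that inhibits precursor incorporation by 50%.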

CCRF-CEM [8] = test: Cytotoxicity against human CEM cells assessed as inhibition of [3H]dThd incorporation into macromolecules; assay type: functional; outline: as §3
L1210 [9] = test: Cytotoxicity against mouse L1210 cells assessed as inhibition of [3H]Urd incorporation into macromolecules; assay type: functional; outline: as §3
CCRF-CEM [10] = test: Cytotoxicity against human CEM cells assessed as inhibition of [3H]Urd incorporation into macromolecules; assay type: functional; outline: as §3
L1210 [11] = test: Cytotoxicity against mouse L1210 cells assessed as inhibition of [3H]Leu incorporation into macromolecules; assay type: functional; outline: as §3
CCRF-CEM [12] = test: Cytotoxicity against human CEM cells assessed as inhibition of [3H]Leu incorporation into macromolecules; assay type: functional; outline: as §3

Row | Compound | IC50 (L1210 [1]) [µM] | IC50 (FM3A) [µM] | IC50 [2] [µM] | IC50 (CCRF-CEM [3]) [µM] | CC50 [4] [µM] | MCC [5] [µM] | MCC [6] [µM] | minimum cytotoxic concentration (MCC) (HeLa) [µM] | IC50 (L1210 [7]) [µM] | IC50 (CCRF-CEM [8]) [µM] | IC50 (L1210 [9]) [µM] | IC50 (CCRF-CEM [10]) [µM] | IC50 (L1210 [11]) [µM] | IC50 (CCRF-CEM [12]) [µM]
1 | C[C@H]1O[C@@H](n2ccc(=O)[nH]c2=O)C=C(F)C1=O | 2.9 | 16 | 2.5 | 2.2 | 0.6 | 20 | 20 | 20 |  |  |  |  |  | 
2 | C[C@H]1O[C@@H](n2cnc3c(NC(=O)c4ccccc4)ncnc32)C=C(F)C1=O | 2.4 | 6 | 5 | 4.3 | 12 | 20 | 20 | 20 |  |  |  |  |  | 
3 | Cc1cn([C@H]2C=C(F)C(=O)[C@@H](C)O2)c(=O)[nH]c1=O | 2.8 | 10 | 2.5 | 2.6 | 0.7 | 20 | 20 | 20 |  |  |  |  |  | 
4 | C[C@H]1O[C@@H](n2cc(F)c(=O)[nH]c2=O)C=C(F)C1=O | 0.82 | 0.49 | 3.3 | 3.7 | 0.6 | 20 | 20 | 20 |  |  |  |  |  | 
5 | C[C@H]1O[C@@H](n2ccc(NC(=O)c3ccccc3)nc2=O)C=C(F)C1=O | 1.4 | 11.9 | 1.6 | 1.7 | 8.2 | 20 | 20 | 20 | 12 | 11 | 10 | 12 | 12 | 7.9
